In ChEMBL document CHEMBL2203201, “Synthesis and antimalarial evaluation of a screening library based on a tetrahydroanthraquinone natural product scaffold” (Bioorg Med Chem, 2012):
Converted amounts (≈) assume the structure as drawn.

How the values were obtained:
Plasmodium falciparum [1] = experiment: Antimalarial activity against chloroquine-sensitive ring stage plasmodium falciparum 3D7 infected in erythrocytes assessed as [3H]hypoxanthine incorporation after 48 hrs by liquid scintillation counting; format: functional, organism-based
Outline: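 P. falciparum 3D7-infected type O+ erythrocytes (0.5% parasitemia, 2.5% hematocrit) incubated with serial dilutions for 48 h under standard culture conditions. 0.5 μCi 3H-hypoxanthine then added and culture continued a further 24 h. Incorporation counted by liquid scintillation against 0.5% DMSO controls. IC50 by linear interpolation of inhibition curves. Mean of three independent experiments, each in triplicate, ±SD.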

[2] = Selectivity index, ratio of IC50 for human NFF cells to IC50 for chloroquine-sensitive ring stage plasmodium falciparum 3D7
NFF = experiment: Cytotoxicity against human NFF cells after 3 days by sulforhodamine B assay; format: cell-based; conditions: 72 h
Outline: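 Neonatal foreskin fibroblasts grown in RPMI 1640 with 10% FCS and 1% streptomycin at 37 °C, 5% CO2, kept in log phase. Seeded at 3000/well and grown 24 h before treatment. Compounds diluted from DMSO into medium (≤1% DMSO); controls got matching DMSO. After 3 days, PBS wash, fixation in methylated spirits, total protein by sulforhodamine B. Triplicate, three independent experiments.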

Plasmodium falciparum [3] = experiment: Antimalarial activity against chloroquine-resistant ring stage plasmodium falciparum Dd2 infected in erythrocytes assessed as [3H]hypoxanthine incorporation after 48 hrs by liquid scintillation counting; format: functional, organism-based
Outline: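 Infected erythrocytes at 0.5% parasitemia and 2.5% hematocrit were plated into serial dilutions of test compound or chloroquine control. After 48 h under standard culture conditions, 0.5 μCi 3H-hypoxanthine was added per well and incubation continued 24 h. Cells were harvested onto filter mats and counted by scintillation. Inhibition was set against 0.5% DMSO controls, and IC50 was obtained by linear interpolation. Mean ± SD of three independent triplicate experiments.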

Staphylococcus aureus = experiment: Antibacterial activity against Staphylococcus aureus; format: functional, organism-based
Pseudomonas aeruginosa = experiment: Antibacterial activity against Pseudomonas aeruginosa; format: functional, organism-based

Structure (SMILES) | IC50 (Plasmodium falciparum [1]) | Ratio IC50 [2] | IC50 (NFF) | IC50 (Plasmodium falciparum [3]) | IC50 (Staphylococcus aureus) | IC50 (Pseudomonas aeruginosa)
COC1=CC(=O)c2c(O)c3c(c(O)c2C1=O)C[C@@](C)(O)C[C@@H]3O | 4.7 µM | 9.3 | 43.7 µM | 11.1 µM | – | –
COC1=CC(=O)c2c(O)c3c(c(O)c2C1=O)C[C@](C)(O)C[C@@H]3O | 1.9 µM | 8.2 | 15.6 µM | 2.2 µM | 3 mg/L (≈ 9.37 µM) | > 50 mg/L
COC1=CC(=O)c2c(O)c3c(c(O)c2C1=O)C[C@](C)(O)CC3 | 4.5 µM | 12.1 | 54.6 µM | 5.2 µM | – | –
CC(C)(C)OC(=O)NCCCNC1=CC(=O)c2c(O)c3c(c(O)c2C1=O)C[C@](C)(O)C[C@@H]3O | 6.7 µM | 5.4 | 36.5 µM | – | – | –
C[C@]1(O)Cc2c(O)c3c(c(O)c2[C@@H](O)C1)C(=O)C=C(NCCc1ccccc1)C3=O | 3.8 µM | 0.9 | 3.5 µM | – | – | –
C[C@]1(O)Cc2c(O)c3c(c(O)c2[C@@H](O)C1)C(=O)C=C(NCCc1ccc(O)cc1)C3=O | 2.4 µM | 9.7 | 23.3 µM | – | – | –
C[C@]1(O)Cc2c(O)c3c(c(O)c2[C@@H](O)C1)C(=O)C=C(NCCc1ccc(Cl)cc1)C3=O | 4.2 µM | 15.7 | 66 µM | – | – | –
C[C@]1(O)Cc2c(O)c3c(c(O)c2[C@@H](O)C1)C(=O)C=C(NCc1ccccc1)C3=O | 7.4 µM | 1.4 | 10.7 µM | – | – | –
COc1cc(O)c2c(c1O)C(=O)c1cc(C)ccc1C2=O [AUSTROCORTIRUBIN] | > 50 µM | – | 76 µM | > 50 µM | – | –
CCN(CC)CCCC(C)Nc1ccnc2cc(Cl)ccc12 (stereo unspecified) [CHLOROQUINE] | – | – | 37.3 µM | – | – | –

Further lines, with some results ahead:

IC50 (Plasmodium falciparum [1]) | Structure (SMILES) | Ratio IC50 [2] | IC50 (NFF) | IC50 (Plasmodium falciparum [3]) | IC50 (Staphylococcus aureus) | IC50 (Pseudomonas aeruginosa)
4.3 µM | CCCNC1=CC(=O)c2c(O)c3c(c(O)c2C1=O)C[C@](C)(O)C[C@@H]3O | 18.3 | 78.8 µM | – | – | –
16.5 µM | C[C@]1(O)Cc2c(O)c3c(c(O)c2[C@@H](O)C1)C(=O)C=C(NCCCN)C3=O | 5.4 | 89.8 µM | – | – | –
10.3 µM | COCCNC1=CC(=O)c2c(O)c3c(c(O)c2C1=O)C[C@](C)(O)C[C@@H]3O | 8.2 | 84.3 µM | – | – | –
15.8 µM | C[C@]1(O)Cc2c(O)c3c(c(O)c2[C@@H](O)C1)C(=O)C=C(NCCN1CCOCC1)C3=O | 3.9 | 62 µM | – | – | –
6.9 µM | CNC1=CC(=O)c2c(O)c3c(c(O)c2C1=O)C[C@](C)(O)C[C@@H]3O | 8.6 | 59.1 µM | – | – | –
6.3 µM | C[C@]1(O)Cc2c(O)c3c(c(O)c2[C@@H](O)C1)C(=O)C=C(NCCN1CCCC1)C3=O | 2.5 | 15.9 µM | – | – | –
